One experiment concerns the target P2Y purinoceptor 1 (Meleagris gallopavo, UniProt P49652). Briefly: Compounds was tested for its ability to stimulate phospholipase C activity at the P2Y purinoceptor 1 in turkey erythrocyte membranes. The class given is cell membranes. The gist of the method: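 Turkey erythrocytes labeled 18–24 h at 37 °C with 2-[3H]myo-inositol in inositol-free DMEM; membranes from hypotonic lysis; PLC assay at pH 7.0 with […] and varying nucleotide concentrations, 5 min at 30 °C; total [3H]inositol phosphates by ion-exchange chromatography; EC50 from four-parameter logistic fit, ≥3 experiments on different membrane preparations, duplicate assays.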

The species entered for experiment [1] is Rattus norvegicus. Briefly: Amplitude of the [Ca++]i Transient evoked by 10 uM ATP, AMP and the compound in NG108-15 Neuroblastoma x Glioma Hybrid cells. The class given is functional. The gist of the method:
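NG108-15 cells (passage 24–40) grown on glass coverslips 3–7 days (20–80% confluency), loaded 30 min at 37 °C with 2 μM fura-2/AM in HEPES-buffered saline pH 7.4, superfused at 37 °C; 30-s agonist application at 10 μM; single-cell imaging, alternate 340/380 nm excitation, emission >510 nm; amplitude as Δ F340/F380 ratio, mean ± SEM over n single cells.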

Experiment [2] is filed under the species Rattus norvegicus. Description: Amplitude of the [Ca++]i Transient evoked by 10 uM ATP, AMP and the compound in rat Astrocytes, expressed as (F340 nm/F380 nm). The experiment is classed as functional. The gist of the method:
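Primary astrocyte-enriched cultures from newborn Wistar rat whole brain, used on days 6–11 in culture; fura-2/AM (2 μM, 30 min, 37 °C, HEPES-buffered saline pH 7.4) loading; superfusion at 37 °C, 30-s stimulation at 10 μM; single-cell 340/380 nm ratio imaging; maximal Δ F340/F380, mean ± SEM, n = single cells.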

SMILES strings stand for the structures.

Sequence of P2Y purinoceptor 1 (P49652 whole entry): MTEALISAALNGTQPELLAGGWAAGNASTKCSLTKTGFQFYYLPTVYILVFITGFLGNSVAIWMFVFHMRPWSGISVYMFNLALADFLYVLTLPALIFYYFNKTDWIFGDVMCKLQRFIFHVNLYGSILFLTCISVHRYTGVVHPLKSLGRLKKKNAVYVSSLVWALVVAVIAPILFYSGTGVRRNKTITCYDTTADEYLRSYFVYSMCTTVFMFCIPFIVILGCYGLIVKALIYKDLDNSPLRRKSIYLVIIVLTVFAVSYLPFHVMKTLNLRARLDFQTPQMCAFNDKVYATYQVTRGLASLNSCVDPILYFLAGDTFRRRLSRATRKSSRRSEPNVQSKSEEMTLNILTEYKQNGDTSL

Take `CCCCNc1nc2c(N)ncnc2n1[C@@H]1O[C@H](COP(=O)(O)OP(=O)(O)OP(=O)(O)O)[C@@H](O)[C@H]1O`: it took 51000 nM to reach a half-maximal effect at P2Y purinoceptor 1 (EC50). Still for that read-out and setting: to `CCCCSc1nc2c(N)ncnc2n1[C@@H]1O[C@H](COP(=O)(O)OP(=O)(O)OP(=O)(O)O)[C@@H](O)[C@H]1O` belongs 10000 nM. Compound `CCCCOc1nc(N)c2ncn([C@@H]3O[C@H](COP(=O)([O-])OP(=O)([O-])OP(=O)([O-])[O-])[C@@H](O)[C@H]3O)c2n1.[Na+].[Na+].[Na+].[Na+]` came in with an EC50 on P2Y purinoceptor 1 of 88 nM. The Activity in the experiment filed under Rattus norvegicus [1] was 0.06; in the experiment listed under Rattus norvegicus [2], 0.63. `CCCCOc1nc2c(N)ncnc2n1[C@@H]1O[C@H](COP(=O)(O)OP(=O)(O)OP(=O)(O)O)[C@@H](O)[C@H]1O` yielded an EC50 on P2Y purinoceptor 1 of 5710 nM. On to `CCCCSc1nc(N)c2ncn([C@@H]3O[C@H](COP(=O)([O-])OP(=O)([O-])OP(=O)([O-])[O-])[C@@H](O)[C@H]3O)c2n1.[Na+].[Na+].[Na+].[Na+]`, for which the EC50 at P2Y purinoceptor 1 amounted to 18 nM. Moreover, the Activity in the experiment filed under Rattus norvegicus [1] turned out to be 0.23; in the experiment filed under Rattus norvegicus [2], 0.9.

At P2Y purinoceptor 1, `CCCCNc1nc(N)c2ncn([C@@H]3O[C@H](COP(=O)([O-])OP(=O)([O-])OP(=O)([O-])[O-])[C@@H](O)[C@H]3O)c2n1.[Na+].[Na+].[Na+].[Na+]` registered an EC50 of 39 nM. Further, the Activity in the experiment filed under Rattus norvegicus [1] came to 0.05; in the experiment listed under Rattus norvegicus [2], 0.89.

For the compound `CCCCSc1nc(N)c2ncn(C3O[C@H](COP(=O)([O-])[O-])[C@@H](O)[C@H]3O)c2n1.[Na+].[Na+]` (stereo partly drawn), in the experiment listed under Rattus norvegicus [2], the Activity is reported as 0.28.

One may read the EC50 as the concentration that produces a half-maximal response.

Source of the values: ChEMBL document CHEMBL1132547, “Molecular recognition of modified adenine nucleotides by the P2Y(1)-receptor. 1. A synthetic, biochemical, and NMR approach” (J Med Chem, 1999).
